Assay results reported in ChEMBL document CHEMBL1153402, “Pyrido[2,3-e]-1,2,4-triazolo[4,3-a]pyrazin-1-one as a new scaffold to develop potent and selective human A3 adenosine receptor antagonists. Synthesis, pharmacological evaluation, and ligand-receptor modeling studies” (J Med Chem, 2009).

Experiments:
Adenosine receptor A1 [1] = molecular target: T1, Adenosine receptor A1 (Bos taurus, UniProt P28190); experiment: Displacement of [3H]DPCPX from bovine brain cortical membrane adenosine A1 receptor
T1 sequence (P28190 whole entry): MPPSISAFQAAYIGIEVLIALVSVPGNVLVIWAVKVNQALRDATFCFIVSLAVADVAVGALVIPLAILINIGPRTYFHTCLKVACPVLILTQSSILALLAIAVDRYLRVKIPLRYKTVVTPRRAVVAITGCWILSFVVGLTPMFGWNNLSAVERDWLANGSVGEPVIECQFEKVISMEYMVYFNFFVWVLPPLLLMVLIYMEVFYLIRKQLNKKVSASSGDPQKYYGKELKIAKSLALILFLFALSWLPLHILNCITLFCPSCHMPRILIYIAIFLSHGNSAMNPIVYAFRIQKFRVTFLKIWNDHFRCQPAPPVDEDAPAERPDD

Bos taurus = species on record: Bos taurus; experiment: Displacement of [3H]CGS 21680 from bovine striatal membrane adenosine A2A receptor at 20 uM
Method in brief: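 IC50 from five concentrations in triplicate, nonlinear regression; Ki via Cheng–Prusoff from four assays. Single-point values as percent inhibition at 20 μM.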

Adenosine receptor A2a = Adenosine receptor A2a (Homo sapiens, UniProt P29274); experiment: Displacement of [3H]NECA from human cloned adenosine A2A receptor expressed in CHO cells at 10 uM; format: cell-based
Sequence of Adenosine receptor A2a (P29274 whole entry): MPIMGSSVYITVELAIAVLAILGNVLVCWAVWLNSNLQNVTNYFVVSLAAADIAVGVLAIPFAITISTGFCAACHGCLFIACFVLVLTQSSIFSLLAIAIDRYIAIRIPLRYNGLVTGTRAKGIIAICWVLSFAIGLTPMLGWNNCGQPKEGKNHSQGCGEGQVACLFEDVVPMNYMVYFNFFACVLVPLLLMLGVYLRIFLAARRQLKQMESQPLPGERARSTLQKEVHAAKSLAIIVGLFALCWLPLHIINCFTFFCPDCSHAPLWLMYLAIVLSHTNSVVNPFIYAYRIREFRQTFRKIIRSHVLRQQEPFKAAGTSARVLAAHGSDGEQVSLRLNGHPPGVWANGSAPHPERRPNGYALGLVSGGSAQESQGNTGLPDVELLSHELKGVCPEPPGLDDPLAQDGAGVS
Method in brief: (§1)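 CHO cell membranes stably expressing hA1 or hA2A; radioligands [3H]DPCPX (hA1, Kd 3 nM) and [3H]NECA (hA2A, Kd 30 nM). IC50 from five displacer concentrations in triplicate, nonlinear regression; Ki by Cheng–Prusoff; four separate assays. Single-point values as percent inhibition of specific binding at 10 μM.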

Adenosine receptor A3 [2] = molecular target: T2, Adenosine receptor A3 (Homo sapiens, UniProt P0DMS8); experiment: Antagonist activity at human adenosine A3 receptor expressed in CHO cells assessed as blockade of NECA-mediated inhibition of forskolin-stimulated cAMP accumulation; format: functional, cell-based
T2 sequence (P0DMS8 whole entry): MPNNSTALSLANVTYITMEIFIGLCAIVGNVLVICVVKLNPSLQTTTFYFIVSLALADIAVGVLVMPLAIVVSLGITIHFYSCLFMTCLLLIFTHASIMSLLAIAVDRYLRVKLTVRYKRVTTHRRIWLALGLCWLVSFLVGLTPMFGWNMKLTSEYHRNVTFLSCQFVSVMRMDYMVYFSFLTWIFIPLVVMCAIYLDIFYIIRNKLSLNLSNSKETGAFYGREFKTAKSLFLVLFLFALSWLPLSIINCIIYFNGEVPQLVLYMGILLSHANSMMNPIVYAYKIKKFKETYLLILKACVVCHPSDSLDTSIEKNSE
Method in brief: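 CHO cells stably expressing hA3, plated 48 h, preincubated 15 min at 37 °C with Ro 20-1724 (20 μM) and adenosine deaminase (1 U/mL). Compound (1 nM–10 μM; DMSO stock diluted in water) added 15 min before 100 nM NECA, with 1 μM forskolin stimulation. Lysis in 0.4 N HCl; cAMP by competitive protein binding with [3H]cAMP. EC50 by sigmoid nonlinear regression; three experiments.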

[3] = molecular target: Adenosine receptor A2a (Rattus norvegicus) (UniProt P30543); experiment: Displacement of [3H]CGS21680 adenosine A2A receptor in Wistar rat brain membrane at 10 uM; format: cell membranes
Sequence of Adenosine receptor A2a (Rattus norvegicus) (P30543 whole entry): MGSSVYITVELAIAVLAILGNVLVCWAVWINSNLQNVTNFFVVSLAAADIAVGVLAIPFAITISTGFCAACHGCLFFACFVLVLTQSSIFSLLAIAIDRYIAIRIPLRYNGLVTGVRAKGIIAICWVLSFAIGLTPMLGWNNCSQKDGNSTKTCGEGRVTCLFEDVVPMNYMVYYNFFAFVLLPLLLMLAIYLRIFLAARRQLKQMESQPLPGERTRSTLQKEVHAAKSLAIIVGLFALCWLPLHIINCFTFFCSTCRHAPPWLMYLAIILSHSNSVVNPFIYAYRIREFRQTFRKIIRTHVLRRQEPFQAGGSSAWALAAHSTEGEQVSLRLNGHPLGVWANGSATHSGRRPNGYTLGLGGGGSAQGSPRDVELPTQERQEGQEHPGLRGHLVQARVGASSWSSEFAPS

[4] = molecular target: T3, Adenosine receptor A1 (Homo sapiens) (UniProt P30542); experiment: Displacement of [3H]DPCPX from human cloned adenosine A1 receptor expressed in CHO cells at 10 uM; format: cell-based; method in brief: as §1
T3 sequence (whole entry): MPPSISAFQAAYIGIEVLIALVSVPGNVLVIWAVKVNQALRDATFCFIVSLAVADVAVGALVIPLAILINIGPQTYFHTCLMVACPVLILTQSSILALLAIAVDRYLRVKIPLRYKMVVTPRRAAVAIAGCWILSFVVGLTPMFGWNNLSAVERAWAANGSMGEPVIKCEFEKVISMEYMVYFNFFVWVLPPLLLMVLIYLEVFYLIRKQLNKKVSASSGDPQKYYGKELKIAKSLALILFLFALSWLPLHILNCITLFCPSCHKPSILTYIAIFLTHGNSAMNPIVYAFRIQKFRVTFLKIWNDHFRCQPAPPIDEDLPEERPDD

[5] = molecular target: T4, Adenosine receptor A3 (Rattus norvegicus) (UniProt P28647); experiment: Displacement of [125I]AB-MECA from Wistar rat adenosine A3 receptor expressed in HEK293/EBNA cells by gamma-scintillation spectrometry at 1 uM; format: cell-based
T4 sequence (whole entry): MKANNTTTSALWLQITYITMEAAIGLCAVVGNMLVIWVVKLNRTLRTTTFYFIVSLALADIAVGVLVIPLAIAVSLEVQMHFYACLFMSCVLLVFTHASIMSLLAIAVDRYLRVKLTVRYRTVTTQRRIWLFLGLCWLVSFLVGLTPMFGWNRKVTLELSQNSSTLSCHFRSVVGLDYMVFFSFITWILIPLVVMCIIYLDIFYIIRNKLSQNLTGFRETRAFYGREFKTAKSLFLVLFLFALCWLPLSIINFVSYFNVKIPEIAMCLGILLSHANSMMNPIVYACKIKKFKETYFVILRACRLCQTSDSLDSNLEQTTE

Hippocampus [6] = experiment: Neuroprotective effect against 30-mins oxygen-glucose deprivation triggered neuronal injury in Wistar rat hippocampus CA1 region assessed as delay in anoxic depolarization latency at 10 nM relative to control; format: functional
Method in brief: (§2)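 Rat hippocampal slices; CA1 stratum radiatum stimulated (80 μs, 0.066 Hz) with fEPSP at 40–50% of maximum, amplitude expressed as percent of 5 min pre-OGD baseline. OGD: glucose-free aCSF gassed 95% N2/5% CO2 for 7 or 30 min, then reperfusion with oxygenated glucose aCSF. Compound 10 nM (DMSO stock diluted in aCSF) applied 15 min before, during and 5 min after OGD. Anoxic depolarization recorded as negative dc shift, latency from OGD onset; unpaired two-tailed t test.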

Hippocampus [7] = experiment: Neuroprotective effect against 7-mins oxygen-glucose deprivation triggered neuronal injury in Wistar rat hippocampal CA1 region assessed as recovery of field excitatory post synaptic potential at 10 nM relative to control; format: functional; method in brief: as §2
Adenosine receptor A1 [8] = molecular target: T5, Adenosine receptor A1 (Rattus norvegicus, UniProt P25099); experiment: Displacement of [3H]DPCPX from adenosine A1 receptor in Wistar rat brain membrane; format: cell membranes
T5 sequence (P25099 whole entry): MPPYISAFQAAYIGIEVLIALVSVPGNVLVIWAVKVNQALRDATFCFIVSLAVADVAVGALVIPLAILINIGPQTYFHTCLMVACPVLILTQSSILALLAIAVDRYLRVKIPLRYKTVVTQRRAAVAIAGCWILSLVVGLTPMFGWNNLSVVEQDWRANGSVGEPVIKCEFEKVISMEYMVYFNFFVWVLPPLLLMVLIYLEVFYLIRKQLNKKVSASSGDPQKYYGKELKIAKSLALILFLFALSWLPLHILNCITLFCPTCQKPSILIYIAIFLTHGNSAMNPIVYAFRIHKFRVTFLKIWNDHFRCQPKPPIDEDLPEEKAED
Method in brief: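 Nonspecific binding defined with 20 μM R-PIA. Filtration on GF/C filters. IC50 by nonlinear regression over five displacer concentrations in triplicate; Ki via Cheng–Prusoff.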

Adenosine receptor A3 [9] = molecular target: T2, Adenosine receptor A3; experiment: Displacement of [125I]AB-MECA from human cloned adenosine A3 receptor expressed in CHO cells; format: cell-based

`COc1ccc(-n2nc3c(NC(=O)c4ccccc4)nc4ncccc4n3c2=O)cc1` showed a Ki (Adenosine receptor A1 [1]) of 355 nM, an Activity (Bos taurus) of 7% and an Activity (Adenosine receptor A2a) of 27%. It also gave an EC50 (Adenosine receptor A3 [2]) of 36.3 nM, an Activity [3] of 34% and an Activity [4] of 38%. It also gave an Activity [5] of 0%, an Activity (Hippocampus [6]) of 8.9 and an Activity (Hippocampus [7]) of 77.6%. The Ki (Adenosine receptor A1 [8]) was 587 nM and the Ki (Adenosine receptor A3 [9]) was 4.54 nM.
